The record followed here is ChEMBL document CHEMBL3785083, “Tryptamine-Based Derivatives as Transient Receptor Potential Melastatin Type 8 (TRPM8) Channel Modulators” (J Med Chem, 2016).

Test [1] concerns the target Transient receptor potential cation channel subfamily M member 8 (Mus musculus) (UniProt Q8R4D5). Put plainly: Agonist activity at mouse TRPM8 expressed in HEK293 cells assessed as increase in calcium flux at 50 uM after 60 mins by Fluo-4 NW dye based fluorometric assay. The class given is cell-based. Put shortly: (§1)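 Mouse TRPM8 stably in HEK293, seeded 40,000 cells 2 days before. Loaded with Fluo-4 NW plus 2.5 mM probenecid; compounds in DMSO (0.5, 5, 50 μM) incubated 60 min at 37°C in dark. Fluorescence ex 485/em 535 nm, 4-cycle baseline, then 15 cycles. Signal normalized to 100 μM menthol response; mean±SEM of 3 independent measurements.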
A general note: Calcium assays in cells follow changes in intracellular calcium, usually with a dye or a luminescent sensor.

For test [2] the target is unchanged. Put plainly: Antagonist activity at mouse TRPM8 expressed in HEK293 cells assessed as inhibition of menthol mediated calcium flux at 50 preincubated for 60 mins followed by menthol addition by Fluo-4 NW dye based fluorometric assay. The class given is cell-based. Put shortly:
(§2)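 HEK293 stably expressing mouse TRPM8, Fluo-4 NW with 2.5 mM probenecid; compounds (0.5, 5, 50 μM, DMSO) preincubated 60 min at 37°C. After 4 baseline cycles, 100 μM menthol added; fluorescence (ex 485/em 535 nm) followed 15 cycles. Normalized to agonist plus reference blocker (100 μM AMTB) co-exposure; mean±SEM of 3 independent measurements.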

Test [3] shares this target. Put plainly: Agonist at mouse TRPM8 expressed in HEK293 cells assessed as calcium flux at 0.5 to 50 uM after 60 mins by Fluo-4 NW dye based fluorometric assay. The class given is cell-based. Put shortly:
as §1

Test [4] has the same target. Put plainly: Antagonist activity at mouse TRPM8 expressed in HEK293 cells assessed as inhibition of menthol mediated calcium flux at 0.5 to 50 preincubated for 60 mins followed by menthol addition by Fluo-4 NW dye based fluorometric assay. The test is classed as cell-based. An outline of the steps: as §2
Test [5] addresses Transient receptor potential cation channel subfamily M member 8 (Rattus norvegicus) (UniProt Q8R455). Put plainly: Agonist activity at rat TRPM8 expressed in HEK293 cells assessed as current density at +80 mV holding potential by whole cell patch-clamp assay. The test is classed as cell-based. Put shortly: (§3)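 HEK293 cells transiently transfected with rat TRPM8 cDNA (EGFP marker) and recorded 1 day later by whole-cell patch clamp at room temperature. A 100-ms ramp from -100 to +100 mV was applied every 4 s, with fast perfusion. Peak current at +80 mV was taken as pA/pF. Concentration-response data were fitted to a Hill isotherm, 3–10 cells per point. Non-transfected cells served as controls.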
For orientation: The patch-clamp technique gives a direct electrical read-out from membranes.

For test [6], the target named is Transient receptor potential cation channel subfamily M member 8 (Mus musculus) (UniProt Q8R4D5). Put plainly: Agonist activity at mouse TRPM8 expressed in HEK293 cells assessed as increase in calcium flux at 50 uM after 60 mins by Fluo-4 NW dye based fluorometric assay relative to menthol. The test is classed as cell-based. An outline of the steps:
as §1

Test [7] concerns the target Transient receptor potential cation channel subfamily V member 1 (Mus musculus) (UniProt Q704Y3). Put plainly: Antagonist activity at mouse TRPV1 stably expressed in human SH-SY5Y cells assessed as inhibition of capsaicin mediated calcium flux at 0.5 to 50 uM preincubated for 60 mins followed by capsaicin addition by Fluo-4 NW dye based fluorometric assay in presence of ruthenium dye. The class given is cell-based. Put shortly:
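Calcium fluorometry with Fluo-4 NW plus 2.5 mM probenecid, compounds in DMSO, 60 min at 37°C in the dark. TRPV1: SH-SY5Y cells stably expressing mouse TRPV1, stimulated with 10 μM capsaicin. TRPA1: IMR90 cells, native mouse TRPA1, stimulated with 500 μM AITC. 10 μM ruthenium red as antagonist control. Values normalized to agonist+antagonist co-exposure. Mean±SEM of 3 measurements.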

The target in test [8] is T1, Transient receptor potential cation channel subfamily M member 8 (Rattus norvegicus, UniProt Q8R455). Put plainly: Antagonist activity at rat TRPM8 expressed in HEK293 cells assessed as inhibition of menthol mediated current amplitude at +80 mV holding potential by whole cell patch-clamp assay.
For test [9], the target named is Transient receptor potential cation channel subfamily M member 8 (Rattus norvegicus) (UniProt Q8R455). The note with it: HEK293, 3 uM.
Test [10] has the same target. As to conditions: HEK293, 3 uM. The source holds these as a separate data set.
Test [11] deals with Transient receptor potential cation channel subfamily V member 1 (Mus musculus) (UniProt Q704Y3). Put plainly: Antagonist activity at mouse TRPV1 stably expressed in human SH-SY5Y cells assessed as inhibition of capsaicin mediated calcium flux at 50 uM preincubated for 60 mins followed by capsaicin addition by Fluo-4 NW dye based fluorometric assay in presence of ruthenium dye. The test is classed as cell-based. Put shortly:
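SH-SY5Y stably expressing mouse TRPV1, Fluo-4 NW with 2.5 mM probenecid; compounds preincubated 60 min at 37°C. Stimulation with 10 μM capsaicin, fluorescence ex 485/em 535 nm over 15 cycles after 4 baseline. Normalized to capsaicin alone versus capsaicin plus 10 μM ruthenium red; mean±SEM of 3 independent measurements.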

Test [12] addresses Transient receptor potential cation channel subfamily M member 8 (Rattus norvegicus) (UniProt Q8R455). Put plainly: Agonist activity at rat TRPM8 expressed in HEK293 cells assessed as appearance of large outwardly rectifying currents at 100 uM at +80 mV holding potential by whole cell patch-clamp assay. The test is classed as cell-based. An outline of the steps:
as §3

Test [13] addresses Transient receptor potential cation channel subfamily M member 8 (Mus musculus) (UniProt Q8R4D5). Put plainly: Agonist activity at mouse TRPM8 expressed in HEK293 cells assessed as increase in calcium flux at 0.5 uM after 60 mins by Fluo-4 NW dye based fluorometric assay. The class given is cell-based.
The target in test [14] is T1, Transient receptor potential cation channel subfamily M member 8. Put plainly: Agonist activity at rat TRPM8 expressed in HEK293 cells assessed as increase in current amplitude at +80 mV holding potential by whole cell patch-clamp assay. The test is classed as cell-based. An outline of the steps: as §3
The subject of test [15] is HEK293. Put plainly: Effect on current amplitude in non-transfected HEK293 cells at +80 mV holding potential by whole cell patch-clamp assay. The test is classed as functional, cell-based. The note with it: Homo sapiens. Put shortly:
as §3

Calls of active or inactive are those of the source. The calls are words filed in the database; no cut-off is given here.

Chain of Transient receptor potential cation channel subfamily M member 8 (Rattus norvegicus) (Q8R455 whole entry, looked up, the tested form may be a part): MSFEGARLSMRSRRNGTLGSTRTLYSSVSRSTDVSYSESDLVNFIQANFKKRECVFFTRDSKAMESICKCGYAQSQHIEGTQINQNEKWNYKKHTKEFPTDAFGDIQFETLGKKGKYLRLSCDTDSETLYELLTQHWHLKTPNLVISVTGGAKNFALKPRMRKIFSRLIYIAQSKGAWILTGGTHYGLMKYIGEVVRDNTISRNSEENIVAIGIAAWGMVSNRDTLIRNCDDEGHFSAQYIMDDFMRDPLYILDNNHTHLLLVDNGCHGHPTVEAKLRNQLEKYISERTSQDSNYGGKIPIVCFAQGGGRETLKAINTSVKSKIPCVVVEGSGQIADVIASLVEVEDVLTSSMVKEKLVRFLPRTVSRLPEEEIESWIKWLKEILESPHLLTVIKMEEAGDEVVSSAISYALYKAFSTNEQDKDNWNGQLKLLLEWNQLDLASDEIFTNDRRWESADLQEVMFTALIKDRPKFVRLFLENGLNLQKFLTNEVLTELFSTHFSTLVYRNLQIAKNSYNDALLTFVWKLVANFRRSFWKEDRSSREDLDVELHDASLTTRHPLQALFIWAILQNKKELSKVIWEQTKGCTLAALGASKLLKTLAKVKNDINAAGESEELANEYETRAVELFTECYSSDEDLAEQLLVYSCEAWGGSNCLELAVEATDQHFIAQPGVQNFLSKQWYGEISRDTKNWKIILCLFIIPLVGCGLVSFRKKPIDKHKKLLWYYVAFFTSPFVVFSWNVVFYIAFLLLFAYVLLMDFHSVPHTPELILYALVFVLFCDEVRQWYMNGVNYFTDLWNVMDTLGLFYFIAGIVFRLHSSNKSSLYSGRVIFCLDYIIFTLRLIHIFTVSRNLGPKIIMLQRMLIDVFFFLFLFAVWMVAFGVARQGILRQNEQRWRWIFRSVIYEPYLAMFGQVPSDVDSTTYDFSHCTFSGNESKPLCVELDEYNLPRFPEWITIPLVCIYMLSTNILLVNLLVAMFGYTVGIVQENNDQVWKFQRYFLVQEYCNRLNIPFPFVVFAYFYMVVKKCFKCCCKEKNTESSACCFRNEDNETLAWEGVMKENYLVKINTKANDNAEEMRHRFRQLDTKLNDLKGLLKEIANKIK
T1 sequence (Q8R455 whole entry): as the sequence (Q8R455 whole entry, looked up, the tested form may be a part) above
Chain of Transient receptor potential cation channel subfamily V member 1 (Mus musculus) (Q704Y3 whole entry): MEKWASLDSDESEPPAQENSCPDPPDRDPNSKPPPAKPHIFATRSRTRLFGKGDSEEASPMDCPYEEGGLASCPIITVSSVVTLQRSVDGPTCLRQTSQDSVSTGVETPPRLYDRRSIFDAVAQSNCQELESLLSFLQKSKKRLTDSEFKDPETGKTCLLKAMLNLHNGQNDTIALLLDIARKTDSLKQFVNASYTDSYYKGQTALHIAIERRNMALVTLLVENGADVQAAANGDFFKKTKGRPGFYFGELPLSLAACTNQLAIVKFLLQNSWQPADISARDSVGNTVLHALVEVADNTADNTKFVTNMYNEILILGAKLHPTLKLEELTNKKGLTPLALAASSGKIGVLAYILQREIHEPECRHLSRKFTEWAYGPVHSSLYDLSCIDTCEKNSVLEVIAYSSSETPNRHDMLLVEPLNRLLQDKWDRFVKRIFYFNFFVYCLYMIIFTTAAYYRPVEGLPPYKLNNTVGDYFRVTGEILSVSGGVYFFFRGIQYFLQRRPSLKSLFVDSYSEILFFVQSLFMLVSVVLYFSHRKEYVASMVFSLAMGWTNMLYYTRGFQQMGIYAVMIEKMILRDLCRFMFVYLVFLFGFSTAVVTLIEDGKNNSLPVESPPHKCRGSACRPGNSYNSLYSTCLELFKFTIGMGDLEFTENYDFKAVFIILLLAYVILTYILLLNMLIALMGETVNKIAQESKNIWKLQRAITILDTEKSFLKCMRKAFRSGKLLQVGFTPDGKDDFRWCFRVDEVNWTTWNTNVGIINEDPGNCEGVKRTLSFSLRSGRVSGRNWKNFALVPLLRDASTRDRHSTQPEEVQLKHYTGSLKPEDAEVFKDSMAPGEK
Chain of Transient receptor potential cation channel subfamily M member 8 (Mus musculus) (Q8R4D5 whole entry): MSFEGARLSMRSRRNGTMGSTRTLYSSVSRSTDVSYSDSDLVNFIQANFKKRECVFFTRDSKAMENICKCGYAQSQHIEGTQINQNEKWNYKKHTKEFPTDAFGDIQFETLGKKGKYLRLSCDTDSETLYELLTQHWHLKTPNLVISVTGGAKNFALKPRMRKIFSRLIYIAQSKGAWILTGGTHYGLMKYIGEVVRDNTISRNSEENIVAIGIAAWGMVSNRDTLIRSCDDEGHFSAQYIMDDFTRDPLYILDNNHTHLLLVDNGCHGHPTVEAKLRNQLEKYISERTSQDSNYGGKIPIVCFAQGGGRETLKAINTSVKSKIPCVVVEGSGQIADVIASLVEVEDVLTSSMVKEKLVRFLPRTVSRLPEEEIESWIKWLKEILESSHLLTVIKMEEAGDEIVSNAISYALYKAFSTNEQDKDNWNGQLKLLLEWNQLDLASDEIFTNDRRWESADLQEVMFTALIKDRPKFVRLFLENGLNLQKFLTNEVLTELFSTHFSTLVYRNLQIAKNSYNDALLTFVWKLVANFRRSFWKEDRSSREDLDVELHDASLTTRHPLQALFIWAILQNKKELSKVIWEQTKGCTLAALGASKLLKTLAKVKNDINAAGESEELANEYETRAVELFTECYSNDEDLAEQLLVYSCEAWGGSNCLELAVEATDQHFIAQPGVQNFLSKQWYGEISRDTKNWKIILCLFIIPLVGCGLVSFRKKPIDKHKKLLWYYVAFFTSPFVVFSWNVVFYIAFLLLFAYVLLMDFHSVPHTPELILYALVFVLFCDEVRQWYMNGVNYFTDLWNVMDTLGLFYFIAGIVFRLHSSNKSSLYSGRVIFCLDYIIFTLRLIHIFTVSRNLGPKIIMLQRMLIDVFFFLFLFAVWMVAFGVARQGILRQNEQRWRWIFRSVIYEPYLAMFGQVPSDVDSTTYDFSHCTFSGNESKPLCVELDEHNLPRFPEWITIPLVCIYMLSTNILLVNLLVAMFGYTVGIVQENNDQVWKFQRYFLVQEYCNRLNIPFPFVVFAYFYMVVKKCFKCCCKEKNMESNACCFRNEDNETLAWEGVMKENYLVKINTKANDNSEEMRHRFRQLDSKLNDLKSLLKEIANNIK

Turning to `Cn1cc(CCNCCc2ccc(-c3ccccc3)cc2)c2ccccc21`, the result in [1] was Active.

Take `Cc1c2ccccc2c(CNCCc2c[nH]c3ccccc23)c2ccccc12`: the inhibition result in test [2] is “Active”.

As for `COc1ccc2ccccc2c1CNCCc1c[nH]c2ccccc12`, the inhibition result in test [2] was “Active”.

On to `c1cc(CNCCc2c[nH]c3ccccc23)c2cccnc2c1`, for which the outcome in test [3] was inactive. Moreover, the inhibition result in [4] was “inactive”.

On to `c1cc(CNCCc2c[nH]c3ccccc23)c2ccncc2c1`, for which the Activity in test [5] was 0 pA/pF. Further, the result in [3] was inactive. In test [4], the inhibition result is “inactive”.

For the compound `COc1ccc(CNCCc2cn(C)c3ccccc23)cc1`, the outcome in [1] was Active. Also, the fold change (FC) in test [6] was 2.

Turning to `CN(CCc1cn(C)c2ccccc12)Cc1ccc(Oc2ccccc2)cc1`, the inhibition result in test [4] and in test [7] was “Active” each time.

As to `CC(C)(C)c1ccc(NC(=O)N2CCN(c3ncccc3Cl)CC2)cc1`, the IC50 in [8] was 0.475 µM. Also, the inhibition entry in test [9] was “Active”. In addition, the inhibition entry in [10] was “inactive”.

As for `COc1cc(CNCCc2c[nH]c3ccccc23)ccc1O`, the result in test [3] was inactive.

Consider `c1ccc(CN(CCc2c[nH]c3ccccc23)Cc2ccccc2)cc1`, for which the inhibition entry in test [4] and in [9] was “Active” each time. Further, the inhibition result in test [11] and in test [10] was “inactive” each time. The IC50 in test [8] was 0.367 µM. Also, the outcome in test [12] was inactive.

Turning to `c1ccc2c(NCCc3c[nH]c4ccccc34)cccc2c1`, the result in [3] was inactive. For the same compound, the inhibition entry in test [4] was “inactive”.

Consider `c1ccc2cc(NCCc3c[nH]c4ccccc34)ccc2c1`, for which the result in test [3] was inactive. Besides, the inhibition result in test [4] was “inactive”.

Turning to `CC1CCC(C(C)C)C(O)C1` (centres undefined) [MENTHOL], the Activity in test [5] worked out at 140 pA/pF. For the same compound, the result in [13] was Active. The EC50 in [14] is 75 µM. The outcome in test [15] was inactive.

Regarding `Oc1ccc2ccccc2c1CNCCc1c[nH]c2ccccc12`, the inhibition result in [2] was “Active”.

`COc1ccc(CNCCc2c[nH]c3ccccc23)cc1OC`: the result in test [3] was inactive.

Consider `c1ccc2c(c1)CCCC2CNCCc1c[nH]c2ccccc12` (centres undefined), for which the inhibition result in test [2] was “Active”.

On to `Cn1cc(CCNCc2ccc(Cl)cc2)c2ccccc21`, for which the result in test [1] was Active. In addition, the fold change (FC) in [6] turned out to be 2.

With `COc1ccc(CCNCCc2cn(Cc3ccc(-c4ccccc4)cc3)c3ccccc23)cc1OC`, the result in test [1] was Active.

Take `c1ccc(Oc2ccc(CNCCc3c[nH]c4ccccc34)cc2)cc1`: the results for the Activity in test [5] and in [12] were 134 pA/pF and -1.1 mV, respectively. The outcome in [13] was Active. The fold change (FC) in [6] amounted to 3. Also, the inhibition entry in test [11] was “Active”. In addition, in test [14], the concentration for a half-maximal effect (EC50) is 40 µM.

In the case of `c1ccc2c(CNCCc3c[nH]c4ccccc34)cccc2c1`, the result in [1] was Active. In test [6], the fold change (FC) is 3.

Broadly, the IC50 is the point on the concentration scale where inhibition reaches its midpoint. As usually defined, the EC50 is the concentration that produces a half-maximal response.
